ChEMBL document CHEMBL3745596, “Chlorophenoxy aminoalkyl derivatives as histamine H(3)R ligands and antiseizure agents” (Bioorg Med Chem, 2016)
Activity calls are given as the source filed them.

Legend:
Mus musculus [1] = assay: Neurotoxicity in CF1 albino mouse assessed as death at 300 mg/kg, ip after 0.5 hrs by rotarod test; assay type: toxicity, organism-based; settings: in vivo
In short: (§1)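 Male albino CF-1 mice dosed ip with compound suspended in 0.5% methylcellulose, then placed on a 1-inch knurled plastic rod turning at 6 rpm. A fall three times within 1 min counted as neurotoxicity. Observations were made at 0.5 h and 4 h after dosing. Result given as animals showing toxicity per animals tested, with the kind of toxicity recorded.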

Mus musculus [2] = assay: Neurotoxicity in CF1 albino mouse assessed as unable to grasp rotarod and death at 100 mg/kg, ip after 0.5 hrs by rotarod test; assay type: toxicity, organism-based; settings: in vivo; in short: as §1
Mus musculus [3] = assay: Anticonvulsant activity in CF1 albino mouse assessed as protection against subcutaneous pentetrazole-induced seizure at 30 mg/kg, ip after 4 hrs; assay type: functional, organism-based
In short: (§2)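 Male CF-1 mice, ip in 0.5% methylcellulose; pentetrazole at CD97 (85 mg/kg) injected subcutaneously in a loose fold of neck skin. Observed 30 min; absence of even a threshold seizure (single clonic spasm lasting at least 5 s) counted as protection. Scored protected/tested, or ED50.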

Mus musculus [4] = assay: Neurotoxicity in CF1 albino mouse at 300 mg/kg, ip after 4 hrs by rotarod test; assay type: toxicity, organism-based; settings: in vivo
In short: (§3)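 Rotarod neurotoxicity in male albino CF-1 mice dosed ip with compound suspended in 0.5% methylcellulose. Animal placed on a 1 inch diameter knurled plastic rod rotating at 6 rpm. Neurotoxicity scored when the animal falls off three times within 1 min. Readout is number of animals toxic/number tested at the stated time after dosing. TD50 with 95% confidence interval from the quantitative study.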

Mus musculus [5] = assay: Anticonvulsant activity in CF1 albino mouse assessed as protection against maximal electroshock-induced seizure at 30 mg/kg, ip after 0.5 hrs; assay type: functional, organism-based
In short: (§4)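 Male CF-1 mice dosed ip as suspension in 0.5% methylcellulose. Corneal electrodes deliver 60 Hz alternating current, 50 mA for […], after a drop of 0.5% tetracaine HCl in 0.9% NaCl per eye. Protection means abolition of hindlimb tonic extension; scored as protected/tested, or ED50 with 95% confidence interval.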

Mus musculus [6] = assay: Anticonvulsant activity in CF1 albino mouse assessed as protection against maximal electroshock-induced seizure at 30 mg/kg, ip after 4 hrs; assay type: functional, organism-based; in short: as §4
Mus musculus [7] = assay: Anticonvulsant activity in CF1 albino mouse assessed as protection against maximal electroshock-induced seizure at 10 mg/kg, ip after 0.5 hrs; assay type: functional, organism-based; in short: as §4
Mus musculus [8] = assay: Anticonvulsant activity in CF1 albino mouse assessed as protection against subcutaneous pentetrazole-induced seizure at 100 mg/kg, ip after 4 hrs; assay type: functional, organism-based; in short: as §2
Rattus norvegicus [9] = assay: Anticonvulsant activity in Sprague-Dawley rat assessed as protection against maximal electroshock-induced seizure at 30 mg/kg, po; assay type: functional
Mus musculus [10] = assay: Neurotoxicity in CF1 albino mouse at 100 mg/kg, ip after 4 hrs by rotarod test; assay type: toxicity, organism-based; settings: in vivo; in short: as §3
Cytochrome P450 3A4 = Cytochrome P450 3A4 (Homo sapiens, UniProt P08684); assay: Inhibition of CYP3A4 (unknown origin) up to 10 uM; assay type: ADME
Sequence of Cytochrome P450 3A4 (P08684 whole entry): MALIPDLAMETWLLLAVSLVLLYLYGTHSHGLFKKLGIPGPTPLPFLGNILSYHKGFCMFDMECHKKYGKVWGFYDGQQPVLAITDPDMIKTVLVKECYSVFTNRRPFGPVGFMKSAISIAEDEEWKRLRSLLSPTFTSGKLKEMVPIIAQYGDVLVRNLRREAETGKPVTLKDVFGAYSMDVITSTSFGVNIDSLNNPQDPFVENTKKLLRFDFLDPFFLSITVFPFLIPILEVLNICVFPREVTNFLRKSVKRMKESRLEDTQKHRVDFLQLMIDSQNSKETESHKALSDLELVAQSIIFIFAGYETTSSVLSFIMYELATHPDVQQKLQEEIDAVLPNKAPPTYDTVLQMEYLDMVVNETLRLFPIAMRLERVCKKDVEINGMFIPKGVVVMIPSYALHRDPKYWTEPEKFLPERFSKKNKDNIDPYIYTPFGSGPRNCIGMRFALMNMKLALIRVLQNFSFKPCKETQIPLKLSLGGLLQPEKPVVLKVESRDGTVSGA

Mus musculus [11] = assay: Anticonvulsant activity in CF1 albino mouse assessed as protection against subcutaneous pentetrazole-induced seizure at 30 mg/kg, ip after 0.5 hrs; assay type: functional, organism-based; in short: as §2
Mus musculus [12] = assay: Neurotoxicity in CF1 albino mouse at 3 mg/kg, ip after 0.5 hrs by rotarod test; assay type: toxicity, organism-based; settings: in vivo; in short: as §3
[13] = Antiproliferative activity against human IMR32 cells assessed as cell viability after 48 hrs by formazan EZ4U dye based assay; settings: IMR-32, 48 h
In short: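 HEK-293 (1.5 × 10⁴/well) or IMR-32 (2 × 10⁴/well) cells in DMEM with 10% FBS, 37 °C, 5% CO₂, grown 24 h to about 60% confluence; compounds 0.01–250 µM final, DMSO at most 1%, 48 h.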

Mus musculus [14] = assay: Neurotoxicity in CF1 albino mouse at 30 mg/kg, ip after 0.5 hrs by rotarod test; assay type: toxicity, organism-based; settings: in vivo; in short: as §3
Mus musculus [15] = assay: Neurotoxicity in CF1 albino mouse at 10 mg/kg, ip after 0.5 hrs by rotarod test; assay type: toxicity, organism-based; settings: in vivo
In short: (§5)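 Rotarod neurotoxicity in male CF-1 mice dosed ip as 0.5% methylcellulose suspension: mouse placed on 1 inch knurled rod rotating at 6 rpm; toxicity when the animal falls off three times within 1 min, with other signs noted. Scored as toxic/tested at 0.5 h and 4 h.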

Mus musculus [16] = assay: Neurotoxicity in CF1 albino mouse at 30 mg/kg, ip after 4 hrs by rotarod test; assay type: toxicity, organism-based; settings: in vivo; in short: as §3
Histamine H3 receptor [17] = target: T1, Histamine H3 receptor (Homo sapiens, UniProt Q9Y5N1); assay: Displacement of [3H]-Nalpha-methylhistamine from human recombinant histamine H3 receptor expressed in HEK293 cells after 90 mins; assay type: cell-based
T1 sequence (Q9Y5N1 whole entry): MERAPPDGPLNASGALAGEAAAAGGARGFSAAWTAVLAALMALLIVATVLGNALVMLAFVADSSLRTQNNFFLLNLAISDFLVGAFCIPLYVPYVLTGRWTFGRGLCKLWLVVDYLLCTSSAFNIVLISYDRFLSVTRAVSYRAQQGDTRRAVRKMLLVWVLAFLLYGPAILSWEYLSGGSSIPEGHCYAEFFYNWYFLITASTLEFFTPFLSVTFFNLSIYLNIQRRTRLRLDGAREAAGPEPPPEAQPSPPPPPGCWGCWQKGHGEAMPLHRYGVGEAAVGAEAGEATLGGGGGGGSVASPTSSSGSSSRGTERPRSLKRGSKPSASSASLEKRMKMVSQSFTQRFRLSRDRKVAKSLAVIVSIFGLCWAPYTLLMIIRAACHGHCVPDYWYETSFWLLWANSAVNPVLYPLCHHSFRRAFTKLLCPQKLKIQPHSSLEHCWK

Mus musculus [18] = assay: Anticonvulsant activity in CF1 albino mouse assessed as protection against maximal electroshock-induced seizure at 3 mg/kg, ip after 0.5 hrs; assay type: functional, organism-based; in short: as §4
Histamine H3 receptor [19] = target: T1, Histamine H3 receptor; assay: Antagonist activity at human recombinant histamine H3 receptor expressed in HEK293 cells assessed as inhibition of forskolin/(R)(-)-alpha-methylhistamine-induced cAMP accumulation after 1 hr by TR-FRET immunoassay; assay type: functional, cell-based
In short: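 HEK293 cells stably expressing hH3R, stimulated 30 min at room temperature with (R)(-)-α-methylhistamine (15 nM), forskolin and antagonist (0.1 nM–10 µM range) added together. cAMP read by TR-FRET (Eu-cAMP tracer, ULight anti-cAMP antibody, 1 h), converted via cAMP standard curve to % maximal response. Sigmoidal dose–response fit; mean of three experiments, each in triplicate.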

Mus musculus [20] = assay: Anticonvulsant activity in CF1 albino mouse assessed as protection against subcutaneous pentetrazole-induced seizure at 100 mg/kg, ip after 0.5 hrs; assay type: functional, organism-based; in short: as §2
Liver microsome = assay: Drug metabolism in human liver microsomes after 2 hrs by UPLC-MS/MS analysis; assay type: ADME
In short: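 Pooled adult male and female human liver microsomes 1 mg/mL in 0.1 M Tris–HCl pH 7.4 with NADPH regeneration system; started after 5 min preincubation at 37 °C, incubated 2 h at 37 °C, stopped with cold methanol, centrifuged, supernatant analysed by UPLC with ESI tandem quadrupole MS.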

Mus musculus [21] = assay: Neurotoxicity in CF1 albino mouse assessed as death at 300 mg/kg, ip after 4 hrs by rotarod test; assay type: toxicity, organism-based; settings: in vivo; in short: as §1
Mus musculus [22] = assay: Anticonvulsant activity in CF1 albino mouse assessed as protection against maximal electroshock-induced seizure at 100 mg/kg, ip after 4 hrs; assay type: functional, organism-based; in short: as §4
Mus musculus [23] = assay: Anticonvulsant activity in CF1 albino mouse assessed as protection against maximal electroshock-induced seizure at 100 mg/kg, ip after 0.5 hrs; assay type: functional, organism-based; in short: as §4
Rattus norvegicus [24] = assay: Anticonvulsant activity in Sprague-Dawley rat assessed as protection against pilocarpine-induced convulsive status epilepticus at 65 mg/kg, ip; assay type: functional, organism-based
In short: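 Male Sprague Dawley rats (150–180 g) dosed ip, pilocarpine 50 mg/kg ip given; compound dosed immediately at first behavioral Stage 3 seizure or 30 min later. Number protected from Racine Stage 3 or greater seizures recorded.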

Mus musculus [25] = assay: Neurotoxicity in CF1 albino mouse assessed as vocalization at 30 mg/kg, ip after 0.5 hrs by rotarod test; assay type: toxicity, organism-based; settings: in vivo; in short: as §5
Mus musculus [26] = assay: Neurotoxicity in CF1 albino mouse assessed as death at 100 mg/kg, ip after 0.5 hrs by rotarod test; assay type: toxicity, organism-based; settings: in vivo; in short: as §1

| SMILES | Activity (Mus musculus [1]) | Activity (Mus musculus [3]) | Activity (Mus musculus [4]) | Activity (Mus musculus [5]) | Activity (Mus musculus [6]) | Activity (Mus musculus [7]) | Activity (Mus musculus [8]) | Activity (Mus musculus [10]) | Activity (Mus musculus [11]) | Activity (Mus musculus [12]) | Activity (Mus musculus [14]) | Activity (Mus musculus [15]) | Activity (Mus musculus [16]) | Ki (Histamine H3 receptor [17]) | Activity (Mus musculus [18]) | Activity (Mus musculus [20]) | further results |
| --- | --- | --- | --- | --- | --- | --- | --- | --- | --- | --- | --- | --- | --- | --- | --- | --- | --- |
| CC1CCCN(CCCCCOc2ccc(Cl)cc2)C1.O=C(O)C(=O)O (configuration not stated) | Toxic | inactive | Non-toxic | Active | inactive | inactive | inactive | Non-toxic | inactive | Non-toxic | Non-toxic | Non-toxic | Non-toxic | 133 nM | inactive | inactive | Activity (Mus musculus [2]): Toxic; Activity (Rattus norvegicus [9]): 25%; inhibition (INH) (Cytochrome P450 3A4): Not Active; IC50 [13]: 89000 nM; EC50 (Histamine H3 receptor [19]): 72 nM; Drug metabolism (Liver microsome): metabolite_detected |
| Clc1cccc(OCCCCCCCN2CCCCC2)c1.O=C(O)C(=O)O | Toxic | inactive |  | inactive | inactive |  | inactive | Non-toxic | inactive |  | Non-toxic |  | Non-toxic | 333 nM |  | inactive | Activity (Mus musculus [21]): Non-toxic; Activity (Mus musculus [22]): inactive; Activity (Mus musculus [23]): inactive; Activity (Rattus norvegicus [24]): Active |
| CC1CCN(CCCCCOc2ccc(Cl)cc2)CC1.O=C(O)C(=O)O | Toxic | inactive | Non-toxic | Active | Active | inactive |  | Non-toxic | inactive | Non-toxic |  | Non-toxic | Non-toxic | 800 nM | inactive |  | Activity (Mus musculus [25]): Toxic; Activity (Mus musculus [26]): Toxic |
